Assays:
[1] = tested on: Coxsackievirus; assay: Antiviral activity against Coxsackievirus B3 infected in african green monkey Vero cells assessed as reduction in viral-induced cytopathic effect; format: functional, organism-based
Summary of the method: (§1)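 Vero (African green monkey kidney) cells were infected with the CVB subtype and scored by viral cytopathogenic effect (CPE) reduction, with ribavirin as the positive control. IC50 is the concentration that inhibits CVB growth by 50%.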

[2] = Cytotoxicity against african green monkey Vero cells assessed as inhibition of cell growth after 24 hrs by CPE assay; format: cell-based; details: chlorocebus sabaeus, read-out: TC50
[3] = Selectivity index, ratio of TC50 for african green monkey Vero cells to IC50 for Coxsackievirus B3 infected in african green monkey Vero cells; format: toxicity, cell-based; details: read-out: Selectivity Index
Summary of the method: (§2)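 SI is calculated as TC50 (50% inhibition of Vero cell growth) divided by IC50 (50% inhibition of the respective CVB subtype's growth, from the CPE assay in Vero cells, ribavirin as positive control).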

[4] = tested on: Coxsackievirus; assay: Antiviral activity against Coxsackievirus B5 infected in african green monkey Vero cells assessed as reduction in viral-induced cytopathic effect; format: functional, organism-based; summary of the method: as §1
[5] = tested on: Coxsackievirus; assay: Antiviral activity against Coxsackievirus B6 infected in african green monkey Vero cells assessed as reduction in viral-induced cytopathic effect; format: functional, organism-based; summary of the method: as §1
[6] = tested on: Coxsackievirus; assay: Antiviral activity against Coxsackievirus B1 infected in african green monkey Vero cells assessed as reduction in viral-induced cytopathic effect; format: functional, organism-based; summary of the method: as §1
[7] = tested on: Coxsackievirus; assay: Antiviral activity against Coxsackievirus B2 infected in african green monkey Vero cells assessed as reduction in viral-induced cytopathic effect; format: functional, organism-based; summary of the method: as §1
[8] = Selectivity index, ratio of TC50 for african green monkey Vero cells to IC50 for Coxsackievirus B6 infected in african green monkey Vero cells; format: toxicity, cell-based; details: read-out: Selectivity Index; summary of the method: as §2
[9] = Selectivity index, ratio of TC50 for african green monkey Vero cells to IC50 for Coxsackievirus B2 infected in african green monkey Vero cells; format: toxicity, cell-based; details: read-out: Selectivity Index; summary of the method: as §2
[10] = Selectivity index, ratio of TC50 for african green monkey Vero cells to IC50 for Coxsackievirus B1 infected in african green monkey Vero cells; format: toxicity, cell-based; details: read-out: Selectivity Index; summary of the method: as §2

| SMILES | IC50 [1] [µM] | CC50 at 24 h [2] [µM] | selectivity ratio [3] | also measured |
| --- | --- | --- | --- | --- |
| COC(=O)CCC[C@@H]1[C@H]2CCCN3CCC[C@@H](CN1S(=O)(=O)c1cccc(C#N)c1)[C@@H]23 | 11.7 | 288 | 24.6 | – |
| O=C(O)C/C=C/[C@@H]1[C@H]2CCCN3CCC[C@@H](CN1S(=O)(=O)c1ccc(C(F)(F)F)cc1)[C@@H]23 | 33.7 | 1470 | 43.6 | – |
| COC(=O)C/C=C\[C@@H]1[C@H]2CCCN3CCC[C@@H](CN1S(=O)(=O)c1cccc(C(F)(F)F)c1)[C@@H]23 | 2.24 | 198 | 88.3 | – |
| N#Cc1ccccc1S(=O)(=O)N1C[C@@H]2CCCN3CCC[C@@H]([C@H]23)[C@H]1/C=C\CC(=O)O | 27.6 | 430 | 15.6 | – |
| N#Cc1cccc(S(=O)(=O)N2C[C@@H]3CCCN4CCC[C@@H]([C@H]34)[C@H]2/C=C\CCO)c1 | 5.47 | 148 | 27 | – |
| COC(=O)C/C=C\[C@@H]1[C@H]2CCCN3CCC[C@@H](CN1S(=O)(=O)c1ccc(C(F)(F)F)cc1)[C@@H]23 | 8.17 | 54.7 | 6.7 | – |
| COC(=O)C/C=C\[C@@H]1[C@H]2CCCN3CCC[C@@H](CN1S(=O)(=O)c1cccc([N+](=O)[O-])c1)[C@@H]23 | 9.24 | 112 | 12.1 | – |
| O=[N+]([O-])c1ccc(S(=O)(=O)N2C[C@@H]3CCCN4CCC[C@@H]([C@H]34)[C@H]2/C=C\CCO)cc1 | 17 | 265 | 15.6 | – |
| N#Cc1cccc(S(=O)(=O)N2C[C@@H]3CCCN4CCC[C@@H]([C@H]34)[C@H]2CCCC(=O)O)c1 | 82.3 | 428 | 5.2 | – |
| O=S(=O)(c1ccc(C(F)(F)F)cc1)N1C[C@@H]2CCCN3CCC[C@@H]([C@H]23)[C@H]1/C=C\CCO | 4.17 | 93.5 | 22.4 | – |
| N#Cc1ccc(S(=O)(=O)N2C[C@@H]3CCCN4CCC[C@@H]([C@H]34)[C@H]2/C=C\CC(=O)O)cc1 | 52.4 | 745 | 14.2 | – |
| N#Cc1ccccc1S(=O)(=O)N1C[C@@H]2CCCN3CCC[C@@H]([C@H]23)[C@H]1C/C=C/C(=O)O | > 155 | 466 | – | – |
| N#Cc1ccc(S(=O)(=O)N2C[C@@H]3CCCN4CCC[C@@H]([C@H]34)[C@H]2C/C=C/C(=O)O)cc1 | 29.9 | > 466 | > 15.7 | – |
| O=C(O)C/C=C\[C@@H]1[C@H]2CCCN3CCC[C@@H](CN1S(=O)(=O)c1cc(Br)c(Br)s1)[C@@H]23 | 53.1 | 191 | 3.6 | – |
| O=C(O)C/C=C\[C@@H]1[C@H]2CCCN3CCC[C@@H](CN1S(=O)(=O)c1ccc(C(F)(F)F)cc1)[C@@H]23 | 18.6 | 272 | 14.7 | – |
| COC(=O)C/C=C/[C@@H]1[C@H]2CCCN3CCC[C@@H](CN1S(=O)(=O)c1ccccc1C(F)(F)F)[C@@H]23 | 11.9 | 38.1 | 3.2 | – |
| O=C(O)C/C=C\[C@@H]1[C@H]2CCCN3CCC[C@@H](CN1S(=O)(=O)c1cccc([N+](=O)[O-])c1)[C@@H]23 | 63.6 | 445 | 7 | – |
| O=C(O)C/C=C\[C@@H]1[C@H]2CCCN3CCC[C@@H](CN1S(=O)(=O)c1ccccc1[N+](=O)[O-])[C@@H]23 | 16.2 | 595 | 36.8 | – |
| NC(=O)c1ncn([C@@H]2O[C@H](CO)[C@@H](O)[C@H]2O)n1 [RIBAVIRIN] | 695 | 8200 | – | IC50 [4]: 911 µM; IC50 [5]: 1710 µM; IC50 [6]: 1950 µM; IC50 [7]: 2100 µM |
| COC(=O)C/C=C\[C@@H]1[C@H]2CCCN3CCC[C@@H](CN1S(=O)(=O)c1ccccc1C#N)[C@@H]23 | 4.21 | 289 | 68.7 | – |
| COC(=O)CCC[C@@H]1[C@H]2CCCN3CCC[C@@H](CN1S(=O)(=O)c1ccc(C(F)(F)F)cc1)[C@@H]23 | 2.54 | 73.4 | 28.9 | – |

| SMILES | IC50 [1] [µM] | CC50 at 24 h [2] [µM] | selectivity ratio [3] | also measured |
| --- | --- | --- | --- | --- |
| O=S(=O)(c1ccc(C(F)(F)F)cc1)N1C[C@@H]2CCCN3CCC[C@@H]([C@H]23)[C@H]1CCCCO | 6.55 | 233 | 35.5 | – |
| O=C(O)C/C=C\[C@@H]1[C@H]2CCCN3CCC[C@@H](CN1S(=O)(=O)c1ccc([N+](=O)[O-])cc1)[C@@H]23 | 49.8 | 309 | 6.2 | – |
| COC(=O)C/C=C\[C@@H]1[C@H]2CCCN3CCC[C@@H](CN1S(=O)(=O)c1ccc(C#N)cc1)[C@@H]23 | 8.04 | 292 | 36.3 | – |
| N#Cc1cccc(S(=O)(=O)N2C[C@@H]3CCCN4CCC[C@@H]([C@H]34)[C@H]2CCCCO)c1 | 11.3 | 147 | 13 | – |
| COC(=O)C/C=C\[C@@H]1[C@H]2CCCN3CCC[C@@H](CN1S(=O)(=O)c1ccc([N+](=O)[O-])cc1)[C@@H]23 | 7.02 | 186 | 26.4 | – |
| N#Cc1cccc(S(=O)(=O)N2C[C@@H]3CCCN4CCC[C@@H]([C@H]34)[C@H]2/C=C\CC(=O)O)c1 | 17.4 | 745 | 42.7 | – |
| COC(=O)C/C=C\[C@@H]1[C@H]2CCCN3CCC[C@@H](CN1S(=O)(=O)c1cc(Br)c(Br)s1)[C@@H]23 | 1.19 | 21.1 | 17.7 | – |
| N#Cc1ccccc1S(=O)(=O)N1C[C@@H]2CCCN3CCC[C@@H]([C@H]23)[C@H]1/C=C/CC(=O)O | 22.7 | 466 | 20.5 | – |
| O=[N+]([O-])c1ccccc1S(=O)(=O)N1C[C@@H]2CCCN3CCC[C@@H]([C@H]23)[C@H]1CCCCO | 35.7 | 244 | 6.8 | – |
| O=S(=O)(c1cccc(C(F)(F)F)c1)N1C[C@@H]2CCCN3CCC[C@@H]([C@H]23)[C@H]1/C=C\CCO | 15 | 93.5 | 6.2 | – |
| O=C(O)C/C=C/[C@@H]1[C@H]2CCCN3CCC[C@@H](CN1S(=O)(=O)c1ccccc1C(F)(F)F)[C@@H]23 | 11.1 | 393 | 35.4 | – |
| COC(=O)CCC[C@@H]1[C@H]2CCCN3CCC[C@@H](CN1S(=O)(=O)c1cccc(C(F)(F)F)c1)[C@@H]23 | 1.98 | 193 | 92.4 | selectivity ratio [8]: 139; selectivity ratio [9]: 16.7; selectivity ratio [10]: 144; IC50 [5]: 0.44 µM; IC50 [6]: 1.28 µM; IC50 [7]: 7.61 µM |
| O=C(O)CCC[C@@H]1[C@H]2CCCN3CCC[C@@H](CN1S(=O)(=O)c1ccc(C(F)(F)F)cc1)[C@@H]23 | 75.4 | 392 | 5.2 | – |
| O=C(O)CCC[C@@H]1[C@H]2CCCN3CCC[C@@H](CN1S(=O)(=O)c1ccccc1[N+](=O)[O-])[C@@H]23 | 78.9 | 410 | 5.2 | – |
| COC(=O)CCC[C@@H]1[C@H]2CCCN3CCC[C@@H](CN1S(=O)(=O)c1ccccc1[N+](=O)[O-])[C@@H]23 | 23.9 | 399 | 16.7 | – |
| COC(=O)C/C=C/[C@@H]1[C@H]2CCCN3CCC[C@@H](CN1S(=O)(=O)c1ccccc1C#N)[C@@H]23 | 8.92 | 80.3 | 9 | – |
| COC(=O)CCC[C@@H]1[C@H]2CCCN3CCC[C@@H](CN1S(=O)(=O)c1cccc([N+](=O)[O-])c1)[C@@H]23 | 3.51 | 68.9 | 19.7 | – |
| COC(=O)C/C=C\[C@@H]1[C@H]2CCCN3CCC[C@@H](CN1S(=O)(=O)c1ccccc1[N+](=O)[O-])[C@@H]23 | 5.23 | 481 | 92.1 | – |
| COC(=O)C/C=C/[C@@H]1[C@H]2CCCN3CCC[C@@H](CN1S(=O)(=O)c1cccc(C#N)c1)[C@@H]23 | 7.3 | 72.4 | 9.9 | – |
| O=C(O)/C=C/C[C@@H]1[C@H]2CCCN3CCC[C@@H](CN1S(=O)(=O)c1ccccc1C(F)(F)F)[C@@H]23 | 27.2 | 424 | 15.6 | – |
| N#Cc1cccc(S(=O)(=O)N2C[C@@H]3CCCN4CCC[C@@H]([C@H]34)[C@H]2/C=C/CC(=O)O)c1 | 13.1 | 466 | 35.5 | – |

Reference: ChEMBL document CHEMBL3425484, “Novel N-benzenesulfonyl sophocarpinol derivatives as coxsackie B virus inhibitors” (ACS Med Chem Lett, 2015)
